One test deals with Aspergillus niger. Briefly: Antifungal activity against Aspergillus niger ATCC 6275 after 72 hrs by serial dilution assay. As to conditions: ATCC 6275, 72 h. The class given is functional. An outline of the steps: (§1)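 Modified microdilution: fungal spores washed off malt agar with sterile 0.85% saline plus 0.1% Tween 80, adjusted to about 1.0×10^5 per 100 µL well. Compounds in 5% DMSO (0.001-1.0 mg/ml) in malt broth; 72 h at 28°C on rotary shaker (160 rpm). MIC is lowest concentration without visible growth under binocular microscope. Bifonazole and ketoconazole controls (1-3500 µg/mL); three independent experiments in duplicate.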

In another test the test system is Enterobacter cloacae. In words: Antibacterial activity against Enterobacter cloacae after 24 hrs by INT dye based microdilution assay. It is filed as functional. An outline of the steps: (§2)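 Broth microdilution in tryptic soy broth: overnight bacterial culture adjusted to 1×10^5 CFU/mL, 1.0×10^4 CFU per well; compounds dissolved in 5% DMSO, tested at 0.001-1.0 mg/ml; 24 h at 37°C. Streptomycin and ampicillin as positive controls, 5% DMSO as negative control; duplicate, repeated three times.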

The test system of test [1] is Escherichia coli. Briefly: Antibacterial activity against Escherichia coli ATCC 35210 after 24 hrs by INT dye based microdilution assay. It is filed as functional. Particulars: ATCC 35210, 24 h. An outline of the steps: as §2
Background: In broth dilution the organism is exposed to a series of concentrations in liquid medium.

Another test has as its system Aspergillus fumigatus. In words: Antifungal activity against Aspergillus fumigatus isolate 1022 after 72 hrs by serial dilution assay. It is filed as functional. As to conditions: isolate 1022, 72 h. An outline of the steps: as §1
Another test concerns Aspergillus ochraceus. Briefly: Antifungal activity against Aspergillus ochraceus ATCC 12066 after 72 hrs by serial dilution assay. It is filed as functional. As to conditions: ATCC 12066, 72 h. An outline of the steps:
as §1

The test system of another test is Penicillium ochrochloron. Briefly: Antifungal activity against Penicillium ochrochloron ATCC 9112 after 72 hrs by serial dilution assay. It is filed as functional. Particulars: ATCC 9112, 72 h. An outline of the steps:
as §1

For test [2], the system named is Staphylococcus aureus. Briefly: Antibacterial activity against Staphylococcus aureus ATCC 6538 after 24 hrs by INT dye based microdilution assay. It is filed as functional. Particulars: ATCC 6538, 24 h. In outline:
as §2

The subject of a further test is Bacillus cereus. Briefly: Antibacterial activity against Bacillus cereus after 24 hrs by INT dye based microdilution assay. It is filed as functional. In outline:
as §2

A further test concerns Trichoderma viride. In words: Antifungal activity against Trichoderma viride IAM 5061 after 72 hrs by serial dilution assay. It is filed as functional. Particulars: IAM 5061, 72 h. In outline: as §1
Test [3] relates to Pseudomonas aeruginosa. In words: Antibacterial activity against drug-resistant Pseudomonas aeruginosa after 24 hrs by INT dye based microdilution assay. It is filed as functional. In outline:
(§3)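 Broth microdilution in tryptic soy broth. Overnight culture adjusted to 1×10^5 CFU/mL, giving 1.0×10^4 CFU per well. Compounds dissolved in 5% DMSO and tested at 0.001-1.0 mg/ml. Plates incubated 24 h at 37°C. INT (0.2 mg/mL) then added, with 30 min at 37°C. Duplicate, repeated three times.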

In test [4] the test system is Listeria monocytogenes. In words: Antibacterial activity against Listeria monocytogenes NCTC 7973 after 24 hrs by INT dye based microdilution assay. It is filed as functional. As to conditions: NCTC 7973, 24 h. An outline of the steps:
as §2

The next test deals with Penicillium verrucosum. Briefly: Antifungal activity against Penicillium cyclopium var verucosum after 72 hrs by serial dilution assay. The class given is functional. An outline of the steps: as §1
Test [5] deals with Staphylococcus aureus. In words: Antibacterial activity against methicillin-resistant Staphylococcus aureus after 24 hrs by INT dye based microdilution assay. It is filed as functional. In outline:
as §3

In a further test the test system is Talaromyces funiculosus. In words: Antifungal activity against Penicillium funiculosum ATCC 36839 after 72 hrs by serial dilution assay. The class given is functional. Particulars: ATCC 36839, 72 h. An outline of the steps: as §1
The next test concerns Aspergillus versicolor. Briefly: Antifungal activity against Aspergillus versicolor ATCC 11730 after 72 hrs by serial dilution assay. Particulars: ATCC 11730, 72 h. The class given is functional. An outline of the steps: as §1
Test [6] concerns Pseudomonas aeruginosa. Briefly: Antibacterial activity against Pseudomonas aeruginosa ATCC 27853 after 24 hrs by INT dye based microdilution assay. It is filed as functional. As to conditions: ATCC 27853, 24 h. An outline of the steps:
as §2

For a further test, the system named is Micrococcus flavus. In words: Antibacterial activity against Micrococcus flavus ATCC 10240 after 24 hrs by INT dye based microdilution assay. The class given is functional. As to conditions: ATCC 10240, 24 h. An outline of the steps:
as §2

Test [7] deals with Escherichia coli. Briefly: Antibacterial activity against drug-resistant Escherichia coli after 24 hrs by INT dye based microdilution assay. The class given is functional. In outline:
as §3

The subject of the next test is Salmonella typhimurium. In words: Antibacterial activity against Salmonella typhimurium ATCC 13311 after 24 hrs by INT dye based microdilution assay. The class given is functional, Salmonella enterica subsp. enterica serovar Typhimurium. Particulars: Salmonella enterica, ATCC 13311, 24 h. An outline of the steps: as §2
The subject of test [8] is Listeria monocytogenes. Briefly: Potency index, ratio of ampicillin MIC to compound MIC for antibacterial activity against Listeria monocytogenes NCTC 7973. It is filed as functional.
The test system of test [9] is Listeria monocytogenes. In words: Potency index, ratio of streptomycin MIC to compound MIC for antibacterial activity against Listeria monocytogenes NCTC 7973. It is filed as functional.
A further test has as its system Candida albicans. Briefly: Antifungal activity against Candida albicans after 72 hrs by serial dilution assay. The class given is functional. An outline of the steps: as §1

Converted amounts (≈) assume the structure as drawn.

A word on the MIC: it is the lowest concentration that inhibits growth of the organism. A low value points to greater potency. Consider `O=C1N/C(=N\c2nnc(C34CC5CC(CC(C5)C3)C4)s2)S/C1=C/c1ccccc1`, for which the MIC with Aspergillus niger was 95 µM (≈ 40.1 µg/mL); against Enterobacter cloacae it was 94.7 µM (≈ 40 µg/mL); in the test with Escherichia coli [1] it was 0.0947 µM (≈ 0.04 µg/mL); against Aspergillus fumigatus it was 47.5 µM (≈ 20.1 µg/mL); against Aspergillus ochraceus it was 47.5 µM (≈ 20.1 µg/mL); against Penicillium ochrochloron, 47.5 µM (≈ 20.1 µg/mL). Further, the MIC in the test on Staphylococcus aureus [2] amounted to 0.0473 µM (≈ 0.02 µg/mL); with Bacillus cereus, 94.7 µM (≈ 40 µg/mL); in the test with Trichoderma viride, 47.5 µM (≈ 20.1 µg/mL); against Pseudomonas aeruginosa [3], 47.3 µM (≈ 20 µg/mL); with Listeria monocytogenes [4], 94.7 µM (≈ 40 µg/mL); against Penicillium verrucosum, 0.095 µM (≈ 0.0401 µg/mL). Also, the MIC with Staphylococcus aureus [5] worked out at 0.0473 µM (≈ 0.02 µg/mL); in the test with Talaromyces funiculosus it was 47.5 µM (≈ 20.1 µg/mL); in the test on Aspergillus versicolor, 95 µM (≈ 40.1 µg/mL); with Pseudomonas aeruginosa [6] it was 94.7 µM (≈ 40 µg/mL); against Micrococcus flavus it was 94.7 µM (≈ 40 µg/mL); in the test with Escherichia coli [7], 0.0236 µM (≈ 0.00997 µg/mL). In the test with Salmonella typhimurium, this compound displayed an MIC of 23.6 µM (≈ 9.97 µg/mL).

As for `O=C1N/C(=N\c2nnc(C34CC5CC(CC(C5)C3)C4)s2)S/C1=C/c1cccc([N+](=O)[O-])c1`, the MIC in the test on Aspergillus niger amounted to 214 µM (≈ 100 µg/mL); in the test on Enterobacter cloacae, 41.8 µM (≈ 19.5 µg/mL); against Escherichia coli [1] it was 0.0418 µM (≈ 0.0195 µg/mL); in the test with Aspergillus fumigatus, 107 µM (≈ 50 µg/mL); against Aspergillus ochraceus, 107 µM (≈ 50 µg/mL); in the test on Penicillium ochrochloron, 214 µM (≈ 100 µg/mL). Further, the MIC against Staphylococcus aureus [2] was determined as 0.0418 µM (≈ 0.0195 µg/mL); in the test on Bacillus cereus, 21.4 µM (≈ 10 µg/mL); in the test on Trichoderma viride, 53.5 µM (≈ 25 µg/mL); against Pseudomonas aeruginosa [3], 53.5 µM (≈ 25 µg/mL); against Listeria monocytogenes [4], 17 µM (≈ 7.95 µg/mL); in the test on Penicillium verrucosum it was 0.107 µM (≈ 0.05 µg/mL). Also, the MIC is 0.107 µM (≈ 0.05 µg/mL) with Staphylococcus aureus [5]; 107 µM (≈ 50 µg/mL) against Talaromyces funiculosus; 107 µM (≈ 50 µg/mL) in the test on Aspergillus versicolor; 21.4 µM (≈ 10 µg/mL) in the test with Pseudomonas aeruginosa [6]; 41.8 µM (≈ 19.5 µg/mL) against Micrococcus flavus; 0.0535 µM (≈ 0.025 µg/mL) against Escherichia coli [7]. For the same compound, 21.4 µM (≈ 10 µg/mL) was the least that counted as inhibitory against Salmonella typhimurium (MIC). The Ratio with Listeria monocytogenes [8] was 29; in the test on Listeria monocytogenes [9], 20.

Consider `O=C1N/C(=N\c2nnc(C34CC5CC(CC(C5)C3)C4)s2)S/C1=C/c1cccc(Cl)c1`, for which the MIC came to 137 µM (≈ 62.6 µg/mL) in the test on Aspergillus niger; 137 µM (≈ 62.6 µg/mL) in the test on Enterobacter cloacae; 0.066 µM (≈ 0.0302 µg/mL) against Escherichia coli [1]; 137 µM (≈ 62.6 µg/mL) with Aspergillus fumigatus; 68 µM (≈ 31.1 µg/mL) against Aspergillus ochraceus; 68 µM (≈ 31.1 µg/mL) in the test on Penicillium ochrochloron. The MIC worked out at 0.088 µM (≈ 0.0402 µg/mL) in the test with Staphylococcus aureus [2]; 66 µM (≈ 30.2 µg/mL) against Bacillus cereus; 68 µM (≈ 31.1 µg/mL) with Trichoderma viride; 137 µM (≈ 62.6 µg/mL) in the test on Listeria monocytogenes [4]; 274 µM (≈ 125 µg/mL) against Candida albicans; 137 µM (≈ 62.6 µg/mL) against Talaromyces funiculosus. Also, the MIC was determined as 68 µM (≈ 31.1 µg/mL) against Aspergillus versicolor, 66 µM (≈ 30.2 µg/mL) in the test on Pseudomonas aeruginosa [6], 66 µM (≈ 30.2 µg/mL) with Micrococcus flavus and 66 µM (≈ 30.2 µg/mL) against Salmonella typhimurium.

On to `O=C1N/C(=N\c2nnc(C34CC5CC(CC(C5)C3)C4)s2)S/C1=C/c1ccc(Br)cc1`, for which the MIC with Aspergillus niger was determined as 62.5 µM (≈ 31.3 µg/mL); against Enterobacter cloacae, 60 µM (≈ 30.1 µg/mL); with Escherichia coli [1], 0.08 µM (≈ 0.0401 µg/mL); in the test on Aspergillus fumigatus, 125 µM (≈ 62.7 µg/mL); in the test on Aspergillus ochraceus it was 15.6 µM (≈ 7.82 µg/mL); with Penicillium ochrochloron it was 62.5 µM (≈ 31.3 µg/mL). Also, the MIC against Staphylococcus aureus [2] was determined as 0.06 µM (≈ 0.0301 µg/mL); against Bacillus cereus, 14 µM (≈ 7.02 µg/mL); against Trichoderma viride, 31.2 µM (≈ 15.6 µg/mL); with Listeria monocytogenes [4] it was 250 µM (≈ 125 µg/mL); in the test with Candida albicans, 200 µM (≈ 100 µg/mL); against Talaromyces funiculosus it was 125 µM (≈ 62.7 µg/mL). Moreover, the MIC against Aspergillus versicolor was found to be 62.5 µM (≈ 31.3 µg/mL); against Pseudomonas aeruginosa [6] it was 60 µM (≈ 30.1 µg/mL); with Micrococcus flavus, 250 µM (≈ 125 µg/mL); against Salmonella typhimurium, 14 µM (≈ 7.02 µg/mL).

For `COc1cc(/C=C2/S/C(=N/c3nnc(C45CC6CC(CC(C6)C4)C5)s3)NC2=O)ccc1O`, the MIC in the test on Aspergillus niger is 66 µM (≈ 30.9 µg/mL); in the test with Enterobacter cloacae, 32 µM (≈ 15 µg/mL); against Escherichia coli [1], 0.134 µM (≈ 0.0628 µg/mL); with Aspergillus fumigatus it was 133 µM (≈ 62.3 µg/mL); in the test with Aspergillus ochraceus, 17 µM (≈ 7.97 µg/mL); in the test with Penicillium ochrochloron, 66 µM (≈ 30.9 µg/mL). The MIC in the test on Staphylococcus aureus [2] came to 0.032 µM (≈ 0.015 µg/mL); against Bacillus cereus, 32 µM (≈ 15 µg/mL); in the test on Trichoderma viride, 17 µM (≈ 7.97 µg/mL); against Listeria monocytogenes [4], 134 µM (≈ 62.8 µg/mL); in the test with Candida albicans, 133 µM (≈ 62.3 µg/mL); against Talaromyces funiculosus it was 66 µM (≈ 30.9 µg/mL). In addition, the MIC in the test with Aspergillus versicolor was determined as 33 µM (≈ 15.5 µg/mL); in the test on Pseudomonas aeruginosa [6] it was 32 µM (≈ 15 µg/mL); in the test with Micrococcus flavus, 134 µM (≈ 62.8 µg/mL); in the test with Salmonella typhimurium, 32 µM (≈ 15 µg/mL).

The values are drawn from ChEMBL document CHEMBL4229530, “5-Adamantan thiadiazole-based thiazolidinones as antimicrobial agents. Design, synthesis, molecular docking and evaluation” (2018).
